High-throughput results deposited in PubChem by The Scripps Research Institute Molecular Screening Center.
OX1R antag-1: antagonists of human orexin 1 receptor (OX1R); 330,000 tested, 1.8% active; OX1R-expressing cells, FRET antagonist read-out; AID 485270, 2010; inhibition, % at 6.6 µM; in the data active = inhibition mostly above about 38%, no sharp cut-off; inactive = mostly below about 40%
Target sequence (O43613 whole entry, looked up): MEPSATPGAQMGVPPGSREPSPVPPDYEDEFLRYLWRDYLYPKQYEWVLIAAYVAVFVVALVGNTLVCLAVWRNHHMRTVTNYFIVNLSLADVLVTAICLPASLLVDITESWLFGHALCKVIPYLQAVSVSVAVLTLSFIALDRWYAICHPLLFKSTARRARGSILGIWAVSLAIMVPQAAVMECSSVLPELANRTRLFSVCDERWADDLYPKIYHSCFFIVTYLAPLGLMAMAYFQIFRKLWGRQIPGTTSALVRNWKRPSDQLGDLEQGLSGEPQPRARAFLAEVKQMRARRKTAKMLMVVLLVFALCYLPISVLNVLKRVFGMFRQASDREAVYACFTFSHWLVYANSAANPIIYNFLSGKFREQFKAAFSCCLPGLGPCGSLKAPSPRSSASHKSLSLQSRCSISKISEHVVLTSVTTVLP
OX1R antag-2: OX1R (HCRTR1) antagonists, primary screen, fluorescence, CHO/OX1R cells, Fluo-8 calcium, orexin A; AID 434989, 2010; inhibition, % at 5 µM; Fluo-8 calcium fluorescence; Orexin/Hypocretin receptor type 1 (Homo sapiens), O43613; 330,000 tested, 0.43% active;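 active = inhibition above its plate's threshold, mean inhibition of all tested compounds on the plate plus 3 SD, cut at about 37% in these data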
CHO parental Ca: ATP-evoked calcium signal inhibitors, parental CHO, primary screen, counter-screen for OX1R antagonist project, cell-based, fluorescence, Fluo-8 calcium dye | 330,000 tested, 0.63% active | parental CHO-K1, ATP-induced calcium, Fluo-8 fluorescence | inhibition, % at 5.6 µM;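 active = inhibition above that plate's mean sample inhibition plus 3 SD, cut at about 26% in these data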
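Material – parental CHO cells · Reagent – ATP stimulus · Compound – single nominal dose of 5.6 µM per compound · Detection – Fluo-8 fluorescence · Read-out basis – percent inhibition of calcium signal · Controls – ATP-challenged DMSO wells low, unchallenged DMSO wells high · Repeats – no replicates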
TAAR1 agonist: human TAAR1 agonists, primary screen, Fluo-8 calcium fluorescence, CHO RD-HGA16 cells; Trace amine-associated receptor 1 (Homo sapiens), Q96RJ0; vehicle wells 0%, saturating PEA agonist 100%; activation, % at 3 µM; 360,000 tested, 0.99% active; AID 624467, 2012;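 active = activation above the mean activation of all test compounds in the run plus 3 SD, cut at about 38% in these data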
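System: CHO-derived RD-HGA16 cells with stable Gα16 and human TAAR1. Times: 17-24 h plating, Fluo-8 75 min 37 °C, 30 min RT. Measured by: calcium-sensitive Fluo-8 signal, excitation 470-495, emission 515-575 nm. Read-out basis: % activation relative to PEA EC100 response. Control set: DMSO and PEA EC100. Repeats: no replicates (n 1).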
TAAR1 antag: human TAAR1 antagonists, primary screen, Fluo-8 calcium fluorescence, CHO RD-HGA16 cells | antagonist | 360,000 tested, 1.5% active | AID 624466, 2012 | inhibition, % at 3 µM | Trace amine-associated receptor 1 (Homo sapiens), Q96RJ0;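 active = inhibition above a per-plate cutoff, the mean inhibition of test compounds on that plate plus 3 SD, cut at about 49% in these data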
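System: RD-HGA16 CHO cells with stable hTAAR1 and Gα16 | Probe or stimulus: EC80 β-phenethylamine stimulus | Dosing: 3 µM, single point | Times: Dye loading 75 min at 37 °C, then 30 min room temperature | Measured by: Fluo-8 calcium-sensitive fluorescence | Read-out basis: % inhibition of agonist calcium response | Replicates: n of 1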
TAAR1 ag confirm: human TAAR1 agonists, retest of hits, confirmation, Fluo-8 calcium fluorescence, CHO RD-HGA16 cells; shares compounds with TAAR1 agonist; scaled: DMSO 0%, maximal phenethylamine 100%; activation, % at 3 µM; 2,400 tested, 82% active; AID 651783, 2012;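 active = activation above a cutoff set at the run's mean compound activation plus 3 SD, cut at about 39% in these data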
Ga16 nonsel ag: nonselective calcium mobilization agonists, CHO-Ga16 cells, counter-screen for hTAAR1 agonist project, cell-based, fluorescence, CHO-Ga16 parental line | shares compounds with TAAR1 agonist | Fluo-8 calcium fluorescence; normalized to maximal ATP response, DMSO zero | activation, % at 3 µM | 2,400 tested, 50% active | AID 651787, 2012;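 active = activation above the run cutoff, the mean activation over all tested wells plus 3 SD, cut at about 12% in these data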
TAAR1 desens: TAAR1 desensitization by agonist hits, confirmation, counter-screen for TAAR1 agonist project, cell-based, fluorescence, tachyphylaxis | 2,400 tested, 46% active | inhibition, % at 3 µM | AID 651951, 2012 | CHO RD-HGA16 hTAAR1, Fluo-8 calcium, beta-PEA response inhibition | shares compounds with TAAR1 agonist;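 active = inhibition above the run cutoff, the mean inhibition of all test compounds plus 3 SD, cut at about 49% in these data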;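 note: beta-PEA stimulus applied at its EC80; loss of beta-PEA calcium signal after compound pretreatment read as receptor desensitization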
Ga16 antag count: inhibition of ATP-evoked calcium response in CHO-Ga16 cells, counter-screen for TAAR1 agonist project, cell-based, fluorescence. shares compounds with TAAR1 agonist. AID 651952, 2012. inhibition, % at 3 µM. CHO-Ga16 ATP-induced calcium, Fluo-8 fluorescence. 2,400 tested, 39% active;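 active = inhibition above the plate's mean compound inhibition plus 3 SD, computed per plate, cut at about 22% in these data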
Hits are given with their value; . = inactive; / = no result shown. Hits are enriched below; roughly 3.9% of the tested compounds scored in any of these assays.

SMILES	OX1R antag-1	OX1R antag-2	CHO parental Ca	TAAR1 agonist	TAAR1 antag	TAAR1 ag confirm	Ga16 nonsel ag	TAAR1 desens	Ga16 antag count
COc1cccc(-c2c(C(=O)N/N=C(\C)c3ccco3)nnn2-c2nonc2N)c1	.	.	.	115	.	128	88	49	.
Cc1cc(NC(=O)CSc2nc(-c3ccco3)cc(C(F)(F)F)n2)no1	.	.	.	44	.	.	.	.	.
COCCCn1c(=NC(C)=O)c(C#N)cc2c(=O)n3cccc(C)c3nc21	.	.	.	.	.	/	/	/	/
COc1ccc(C(=O)NNC(=S)NC(=O)C(C)(C)C)cc1	.	62	58	145	98	106	90	.	44
O=c1cnnc(Nc2cccc(F)c2)[nH]1	.	.	.	64	.	74	.	.	.
CCOC(=O)C1=NN(C(=O)c2ccc(OC)cc2)C(O)(c2ccc(Cl)cc2)C1 (stereo unspecified)	.	.	.	65	.	80	64	.	30
CC1(C(=O)NCc2ccco2)Cc2c(-c3cccc(C(N)=O)c3)ccnc2O1 (stereo unspecified)	/	/	/	.	.	/	/	/	/
COc1ccc(NC(=S)N2CCCC(c3nc4ccc(C)cc4[nH]3)C2)c(OC)c1 (stereo unspecified)	.	.	.	98	.	.	.	.	.
O=C(NCCc1ccccc1)c1[nH]c(C(F)(F)F)nc1-c1ccccc1	/	/	/	69.5	.	79.9	.	58.2	.
COc1cccc(/C=N/Nc2nc3ccccc3n3cnnc23)c1	.	.	.	.	.	/	/	/	/
CNc1nc(NCc2cccc(OC)c2)c2sccc2n1	/	/	/	.	.	/	/	/	/
COc1ccc(N2C(=O)CN(Cc3ccc(OC)c(OC)c3)C2=S)cc1	.	.	.	153.9	.	.	.	.	.
Cc1cc(CNC[C@H]2O[C@@H](n3ccc(=O)[nH]c3=O)[C@H](O)[C@@H]2O)no1	/	/	/	.	.	/	/	/	/
COc1ccc(NC(=O)C2CC(=O)NC(Nc3cccc(C)c3)=N2)cc1 (stereo unspecified)	.	.	.	51	.	54	.	.	.
Cc1nn(CC(=O)NCCc2cccs2)c(=O)c2cc3ccccc3n12	.	.	.	47.7	.	37.6	.	.	.
CCCC[C@@H]1Cc2[nH][nH]c(=O)c2[C@H](c2ccc(C(C)C)cc2)O1	/	/	/	.	.	/	/	/	/
